Calls of active or inactive are those of the source. No cut-off for these calls is given here.

One may read the IC50 as the point on the concentration scale where inhibition reaches its midpoint. A word on the inhibition: it is the share of the control response that was lost under treatment.

In one experiment the test system is A-431. Nature of the experiment: Growth inhibition of human A431 cells at 10 uM after 72 hrs by CellTiter-Glo assay relative to control. It counts as functional. Conditions: A-431, 72 h, read-out: GI. The gist of the method: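 A431 cells seeded at 2000–4000 cells/well and treated with 10 μM final compound, 0.1% DMSO, for 72 h at 37 °C, 5% CO2. Viability read by CellTiter-Glo. Inhibition ratio = 1 − Vsample/Vvehicle control; triplicate.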
In general terms: ATP-based viability assays read luminescence as a measure of living cells.

Experiment [1] concerns MDA-MB-435. The experiment is described as follows: Growth inhibition of human MDA-MB-435 cells after 72 hrs by CellTiter-Glo assay. The format is functional, cell-based. The conditions noted are these: MDA-MB-435, 72 h. The gist of the method: (§1)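 Cells in exponential phase seeded at 2000–4000 cells/well, then exposed 72 h at 37 °C, 5% CO2 with 0.1% final DMSO. Single-point screen at 10 μM final. […] Read-out was CellTiter-Glo luminescence.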

Experiment [2] has as its system MDA-MB-435. The experiment is described as follows: Growth inhibition of human MDA-MB-435 cells at 10 uM after 72 hrs by CellTiter-Glo assay relative to control. Conditions: MDA-MB-435, 72 h, read-out: GI. The format is functional. The gist of the method: as §1
Experiment [3] has as its system HUVEC. Nature of the experiment: Growth inhibition of HUVEC after 72 hrs by CellTiter-Glo assay. It counts as functional, cell-based. Conditions: Homo sapiens. The gist of the method: as §1
Experiment [4] relates to HUVEC. The experiment is described as follows: Growth inhibition of HUVEC at 10 uM after 72 hrs by CellTiter-Glo assay relative to control. It counts as functional. Conditions: Homo sapiens, read-out: GI. The method, boiled down:
as §1

The target of experiment [5] is T1, Vascular endothelial growth factor receptor 2 (Homo sapiens, UniProt P35968). Conditions: at 10 µM.
T1 sequence (P35968 whole entry): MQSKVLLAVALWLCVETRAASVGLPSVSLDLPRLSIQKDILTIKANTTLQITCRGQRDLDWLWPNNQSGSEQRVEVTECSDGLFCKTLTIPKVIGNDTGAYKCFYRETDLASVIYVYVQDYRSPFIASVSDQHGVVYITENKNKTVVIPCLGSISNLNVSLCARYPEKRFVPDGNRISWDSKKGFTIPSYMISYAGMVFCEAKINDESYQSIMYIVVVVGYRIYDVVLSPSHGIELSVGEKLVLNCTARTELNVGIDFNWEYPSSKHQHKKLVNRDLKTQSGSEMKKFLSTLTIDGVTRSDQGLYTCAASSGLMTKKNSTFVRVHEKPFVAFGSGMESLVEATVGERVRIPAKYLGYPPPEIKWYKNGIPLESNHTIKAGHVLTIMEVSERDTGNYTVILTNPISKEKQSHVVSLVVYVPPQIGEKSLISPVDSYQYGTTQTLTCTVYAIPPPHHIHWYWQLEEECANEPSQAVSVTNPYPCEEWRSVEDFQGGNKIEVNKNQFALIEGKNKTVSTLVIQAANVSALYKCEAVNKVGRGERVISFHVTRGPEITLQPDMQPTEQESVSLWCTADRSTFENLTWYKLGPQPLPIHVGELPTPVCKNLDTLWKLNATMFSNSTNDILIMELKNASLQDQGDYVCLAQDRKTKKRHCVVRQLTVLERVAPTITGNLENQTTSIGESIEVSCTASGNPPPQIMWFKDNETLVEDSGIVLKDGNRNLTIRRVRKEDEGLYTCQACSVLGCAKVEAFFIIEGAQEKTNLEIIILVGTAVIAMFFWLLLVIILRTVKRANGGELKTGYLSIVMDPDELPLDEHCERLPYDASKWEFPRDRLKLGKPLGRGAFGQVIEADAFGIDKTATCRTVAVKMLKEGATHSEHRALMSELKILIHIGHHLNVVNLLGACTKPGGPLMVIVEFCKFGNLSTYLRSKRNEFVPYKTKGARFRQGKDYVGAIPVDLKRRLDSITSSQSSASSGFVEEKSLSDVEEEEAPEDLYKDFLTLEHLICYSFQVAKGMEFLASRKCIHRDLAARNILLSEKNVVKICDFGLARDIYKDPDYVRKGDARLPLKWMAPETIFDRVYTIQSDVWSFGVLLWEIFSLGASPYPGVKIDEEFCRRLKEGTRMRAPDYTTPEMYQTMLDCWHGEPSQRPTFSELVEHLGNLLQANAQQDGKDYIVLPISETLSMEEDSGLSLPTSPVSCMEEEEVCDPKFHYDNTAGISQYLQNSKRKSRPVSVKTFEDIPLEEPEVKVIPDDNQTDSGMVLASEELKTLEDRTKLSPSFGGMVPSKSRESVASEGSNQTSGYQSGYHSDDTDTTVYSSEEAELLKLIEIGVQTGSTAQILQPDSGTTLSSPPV
Experiment [6] deals with T1, Vascular endothelial growth factor receptor 2.
For experiment [7], the species on record is Homo sapiens. The experiment is described as follows: Inhibition of human PDGFR at 0.5 uM relative to control.
In experiment [8] the target is Ephrin type-A receptor 3 (Homo sapiens) (UniProt P29320). Nature of the experiment: Inhibition of human EPHA3 at 0.5 uM relative to control.
Experiment [9] concerns the target Ephrin type-A receptor 8 (Homo sapiens) (UniProt P29322). Nature of the experiment: Inhibition of human EPHA8 at 0.5 uM relative to control.
The target in experiment [10] is Ephrin type-A receptor 7 (Homo sapiens) (UniProt Q15375). Nature of the experiment: Inhibition of human EPHA7 at 0.5 uM relative to control.
Ephrin type-A receptor 7 (Homo sapiens), sequence (Q15375 28-998 limits assumed): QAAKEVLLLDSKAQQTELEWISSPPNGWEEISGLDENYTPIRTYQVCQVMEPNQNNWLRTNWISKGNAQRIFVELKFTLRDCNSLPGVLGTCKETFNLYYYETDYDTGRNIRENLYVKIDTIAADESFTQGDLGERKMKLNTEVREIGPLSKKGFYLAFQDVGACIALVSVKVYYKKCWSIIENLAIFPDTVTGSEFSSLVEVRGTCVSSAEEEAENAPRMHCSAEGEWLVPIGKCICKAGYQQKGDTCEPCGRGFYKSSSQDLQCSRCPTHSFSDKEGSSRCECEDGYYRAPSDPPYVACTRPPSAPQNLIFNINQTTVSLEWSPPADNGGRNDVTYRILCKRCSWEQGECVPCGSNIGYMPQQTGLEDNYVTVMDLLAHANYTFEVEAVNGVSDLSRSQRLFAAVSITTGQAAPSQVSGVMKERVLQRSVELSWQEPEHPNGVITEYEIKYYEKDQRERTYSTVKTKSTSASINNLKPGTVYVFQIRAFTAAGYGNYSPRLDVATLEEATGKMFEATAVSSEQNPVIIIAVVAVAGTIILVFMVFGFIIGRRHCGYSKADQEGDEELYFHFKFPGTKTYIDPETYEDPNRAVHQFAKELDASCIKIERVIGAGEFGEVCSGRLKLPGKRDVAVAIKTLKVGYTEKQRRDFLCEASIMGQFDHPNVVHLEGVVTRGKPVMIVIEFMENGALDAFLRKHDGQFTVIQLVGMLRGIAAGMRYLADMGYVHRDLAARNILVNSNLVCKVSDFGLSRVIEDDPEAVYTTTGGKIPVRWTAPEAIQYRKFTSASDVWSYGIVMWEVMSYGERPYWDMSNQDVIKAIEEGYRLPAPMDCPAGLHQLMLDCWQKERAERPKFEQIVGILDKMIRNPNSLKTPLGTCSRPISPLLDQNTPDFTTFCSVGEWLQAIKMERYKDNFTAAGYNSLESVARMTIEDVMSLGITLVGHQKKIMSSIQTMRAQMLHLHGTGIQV
Experiment [11] deals with Ephrin type-A receptor 5 (Homo sapiens) (UniProt P54756). Nature of the experiment: Inhibition of human EPHA5 at 0.5 uM relative to control.
Experiment [12] deals with Mitogen-activated protein kinase kinase kinase kinase 5 (Homo sapiens) (UniProt Q9Y4K4). Nature of the experiment: Inhibition of human KHS at 0.5 uM relative to control.
Mitogen-activated protein kinase kinase kinase kinase 5 (Homo sapiens), sequence (Q9Y4K4 whole entry, looked up): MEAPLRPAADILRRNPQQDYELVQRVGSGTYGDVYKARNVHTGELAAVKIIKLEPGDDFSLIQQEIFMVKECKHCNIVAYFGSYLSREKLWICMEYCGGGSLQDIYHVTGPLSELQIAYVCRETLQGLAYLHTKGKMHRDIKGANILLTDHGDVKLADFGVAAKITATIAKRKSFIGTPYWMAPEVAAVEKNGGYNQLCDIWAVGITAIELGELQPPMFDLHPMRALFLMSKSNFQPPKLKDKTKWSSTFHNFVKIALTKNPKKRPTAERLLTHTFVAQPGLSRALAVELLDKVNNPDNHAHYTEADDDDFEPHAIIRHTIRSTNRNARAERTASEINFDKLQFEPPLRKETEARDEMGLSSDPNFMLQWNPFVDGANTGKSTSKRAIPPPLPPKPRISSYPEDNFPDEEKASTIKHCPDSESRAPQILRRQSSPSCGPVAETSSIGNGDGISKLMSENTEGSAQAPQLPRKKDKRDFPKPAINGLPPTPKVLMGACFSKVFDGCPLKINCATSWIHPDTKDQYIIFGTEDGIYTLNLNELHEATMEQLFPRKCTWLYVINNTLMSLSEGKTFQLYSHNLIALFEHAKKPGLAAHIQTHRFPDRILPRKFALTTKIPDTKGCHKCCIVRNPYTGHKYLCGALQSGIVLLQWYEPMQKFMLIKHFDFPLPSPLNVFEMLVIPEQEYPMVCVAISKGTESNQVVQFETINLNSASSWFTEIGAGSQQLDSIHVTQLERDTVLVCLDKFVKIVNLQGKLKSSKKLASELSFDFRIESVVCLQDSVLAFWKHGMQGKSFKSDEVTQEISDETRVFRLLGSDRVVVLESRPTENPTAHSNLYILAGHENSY
The target of experiment [13] is TRAF2 and NCK-interacting protein kinase (Homo sapiens) (UniProt Q9UKE5). Nature of the experiment: Inhibition of human TNIK at 0.5 uM relative to control.
The target of experiment [14] is Vascular endothelial growth factor receptor 3 (Homo sapiens) (UniProt P35916). The experiment is described as follows: Inhibition of human Flt4 at 0.5 uM relative to control.
Experiment [15] addresses STE20-like serine/threonine-protein kinase (Homo sapiens) (UniProt Q9H2G2). The experiment is described as follows: Inhibition of human SLK at 0.5 uM relative to control.
Experiment [16] has as its target Ephrin type-A receptor 4 (Homo sapiens) (UniProt P54764). Nature of the experiment: Inhibition of human EPHA4 at 0.5 uM relative to control.
Experiment [17] has as its target Ephrin type-A receptor 2 (Homo sapiens) (UniProt P29317). The experiment is described as follows: Inhibition of human EPHA2 at 0.5 uM relative to control.
The species named for experiment [18] is Homo sapiens. The experiment is described as follows: Inhibition of human DDR at 0.5 uM relative to control.
In experiment [19] the target is Tyrosine-protein kinase HCK (Homo sapiens) (UniProt P08631). Nature of the experiment: Inhibition of human HCK at 0.5 uM relative to control.
Tyrosine-protein kinase HCK (Homo sapiens), sequence (P08631 2-526 limits assumed): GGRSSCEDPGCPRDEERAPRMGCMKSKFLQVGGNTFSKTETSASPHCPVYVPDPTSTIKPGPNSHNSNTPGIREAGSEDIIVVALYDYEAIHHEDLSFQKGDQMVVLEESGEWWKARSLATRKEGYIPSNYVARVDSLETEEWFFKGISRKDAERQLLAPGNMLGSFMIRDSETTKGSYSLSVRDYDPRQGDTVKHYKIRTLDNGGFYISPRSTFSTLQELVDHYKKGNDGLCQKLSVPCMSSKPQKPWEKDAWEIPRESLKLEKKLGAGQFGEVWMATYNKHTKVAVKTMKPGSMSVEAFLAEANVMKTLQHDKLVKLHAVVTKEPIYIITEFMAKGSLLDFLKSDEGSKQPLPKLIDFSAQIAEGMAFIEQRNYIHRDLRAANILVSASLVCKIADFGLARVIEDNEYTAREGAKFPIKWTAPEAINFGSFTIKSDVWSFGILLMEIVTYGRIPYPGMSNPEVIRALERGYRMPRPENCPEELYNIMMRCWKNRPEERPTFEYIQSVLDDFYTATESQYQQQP
The target of experiment [20] is Receptor-type tyrosine-protein kinase FLT3 (Homo sapiens) (UniProt P36888). The experiment is described as follows: Inhibition of human Flt3 at 0.5 uM relative to control.
Experiment [21] addresses Vascular endothelial growth factor receptor 1 (Homo sapiens) (UniProt P17948). Nature of the experiment: Inhibition of human Flt1 at 0.5 uM relative to control.

Ephrin type-A receptor 8 (Homo sapiens), sequence (P29322 whole entry): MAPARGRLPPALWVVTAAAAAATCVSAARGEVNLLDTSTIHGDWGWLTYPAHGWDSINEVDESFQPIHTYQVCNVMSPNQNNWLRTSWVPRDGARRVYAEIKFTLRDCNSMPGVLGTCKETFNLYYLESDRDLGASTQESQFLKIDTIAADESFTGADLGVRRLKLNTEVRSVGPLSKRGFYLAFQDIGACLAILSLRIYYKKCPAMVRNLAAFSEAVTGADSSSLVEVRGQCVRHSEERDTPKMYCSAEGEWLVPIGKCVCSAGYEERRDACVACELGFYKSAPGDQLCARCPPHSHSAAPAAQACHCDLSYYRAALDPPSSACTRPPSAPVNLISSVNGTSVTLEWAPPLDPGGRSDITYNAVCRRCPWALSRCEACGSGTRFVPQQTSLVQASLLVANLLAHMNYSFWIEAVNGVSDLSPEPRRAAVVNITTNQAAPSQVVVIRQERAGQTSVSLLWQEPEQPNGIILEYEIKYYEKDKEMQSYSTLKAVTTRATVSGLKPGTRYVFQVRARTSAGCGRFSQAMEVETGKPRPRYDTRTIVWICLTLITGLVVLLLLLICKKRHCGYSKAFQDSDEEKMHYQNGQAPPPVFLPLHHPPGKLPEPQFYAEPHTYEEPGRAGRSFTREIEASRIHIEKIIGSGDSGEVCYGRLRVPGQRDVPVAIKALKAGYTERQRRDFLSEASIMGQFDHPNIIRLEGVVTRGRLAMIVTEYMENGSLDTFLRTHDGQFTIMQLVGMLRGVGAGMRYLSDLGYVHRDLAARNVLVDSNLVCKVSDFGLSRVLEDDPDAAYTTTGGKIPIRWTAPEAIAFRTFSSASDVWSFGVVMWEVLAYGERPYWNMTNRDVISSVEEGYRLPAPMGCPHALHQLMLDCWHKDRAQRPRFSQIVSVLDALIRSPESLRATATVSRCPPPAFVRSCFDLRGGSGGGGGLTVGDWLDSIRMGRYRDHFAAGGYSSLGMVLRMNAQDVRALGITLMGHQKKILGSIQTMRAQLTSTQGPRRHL

Consider `COc1cc2ncnc(Oc3ccc(NC(=O)Nc4ccc(Cl)c(C(F)(F)F)c4)c4ccccc34)c2cc1OC`, for which the inhibition of growth at 10 µM is 14.9% with A-431, 95.1% in the experiment on MDA-MB-435 [2] and 82.9% in the experiment with HUVEC [4]. The IC50 with MDA-MB-435 [1] was determined as 3790 nM; in the experiment on HUVEC [3], 2970 nM.
As for `COc1cc2ncnc(Oc3ccc(NC(=O)NC4CC4)c4ccccc34)c2cc1OC`, the values for the inhibition of growth at 10 µM in the experiment with A-431, in the experiment with MDA-MB-435 [2] and in the experiment with HUVEC [4] were 15.1%, 1.48% and 63.9%, respectively.
In experiment [5], `COc1cc2ncnc(Oc3ccc(NS(=O)(=O)c4ccccc4)c4ccccc34)c2cc1OC` came in with an inhibition of 44.3%. In experiment [6], this compound returned an IC50 above 10000 nM.
On to `COc1cc2ncnc(Oc3ccc(NC(=O)Nc4cccc(C(F)(F)F)c4)c4ccccc34)c2cc1OC`, for which the figures for the inhibition of growth at 10 µM in the experiment on A-431, in the experiment on MDA-MB-435 [2] and in the experiment on HUVEC [4] were -4.51%, 24.5% and 66.8%, respectively. This compound displayed an inhibition in experiment [5] of 99%. The IC50 in experiment [6] was determined as 28.8 nM.
On to `CNC(=O)c1cc(Oc2ccc(NC(=O)Nc3ccc(Cl)c(C(F)(F)F)c3)cc2)ccn1` [SORAFENIB], for which the inhibition of growth at 10 µM was 68.9% with A-431, 91.9% in the experiment on MDA-MB-435 [2] and 84.7% in the experiment with HUVEC [4]. In addition, the IC50 worked out at 2110 nM in the experiment with MDA-MB-435 [1] and 1490 nM with HUVEC [3].
Consider `COc1cc2ncnc(Oc3ccc(NC(=O)Nc4cnn(C(C)C)c4)c4ccccc34)c2cc1OC`, for which the results for the inhibition of growth at 10 µM in the experiment on A-431, with MDA-MB-435 [2] and in the experiment with HUVEC [4] were 49.9%, 27.7% and 93.6%, respectively. Further, 630 nM corresponded to half-maximal inhibition in the experiment on HUVEC [3] (IC50).
With `COc1cc2ncnc(Oc3ccc(NC(=O)Nc4ccc(Cl)c(C(F)(F)F)c4)c4cccnc34)c2cc1OC`, the inhibition of growth at 10 µM in the experiment with A-431 came out at 21%; in the experiment with MDA-MB-435 [2] it was 44.3%; in the experiment on HUVEC [4] it was 51.5%.
The matching figures for `COc1cc2ncnc(Oc3ccc(NC(=O)Nc4cc(C)on4)c4ccccc34)c2cc1OC`: -1.52%, 0.23% and 61.9%.
`CCN(CC)CCNC(=O)c1c(C)[nH]c(/C=C2\C(=O)Nc3ccc(F)cc32)c1C`: the inhibition entry (in the experiment listed under Homo sapiens [7]; in experiment [8]; in experiment [9]; in experiment [10]; in experiment [11]; in experiment [12]) was “Active” throughout. Also, the inhibition entry (in experiment [13]; in experiment [14]; in experiment [15]; in experiment [16]; in [17]; in the experiment filed under Homo sapiens [18]) was “Active” throughout. Besides, the inhibition entry in [19], in experiment [20] and in experiment [21] was “Active” throughout.

The record behind these values is ChEMBL document CHEMBL4028913, “Discovery of Novel Potent VEGFR-2 Inhibitors Exerting Significant Antiproliferative Activity against Cancer Cell Lines” (J Med Chem, 2018).
